Test results as given in publication PMC4876717 (ACS chemical neuroscience, 2015).
Values belong to the compound of their own block, whether it stands above or below them.

Columns and labels:
[1] = cited from earlier work
[2] = test system: FAAH; settings: read-out: IC50 to FAAH in vitro; cited from earlier work
[3] = test system: triacylglycerol hydrolase (TGH); settings: relative to FAAH; cited from earlier work
[4] = test system: hydrolytic enzyme KIAA1363; settings: relative to FAAH; cited from earlier work
[5] = Lipophilicity, n-octanol/PBS liquid-liquid partition; format: physicochemical; settings: pH 7.4
Procedure, shortened: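 Radiolabelled test compound (~150,000 cpm) shaken with n-octanol (3.0 g) and 0.1 M sodium phosphate-buffered saline pH 7.40 (3.0 g): vortexed 3 min at room temperature, centrifuged 3500 rpm 5 min. Weighed aliquots of each phase gamma-counted. Remaining organic layer repartitioned until logD values were consistent. LogD = log[(cpm/g octanol)/(cpm/g PBS)]. Triplicate.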

[6] = Whole body biodistribution in mice; format: in vivo, ddY mice; settings: for Distribution of radioactivity, blood / Distribution of radioactivity, brain / Distribution of radioactivity, heart / Distribution of radioactivity, kidneys / Distribution of radioactivity, liver / Distribution of radioactivity, lungs / Distribution of radioactivity, muscle / Distribution of radioactivity, small intestine / Distribution of radioactivity, spleen / Distribution of radioactivity, testes: mean ± SD, n = 3
Procedure, shortened: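 Male ddY mice (7 weeks, 34–36 g) given tracer in saline (2 MBq, 0.03 nmol/200 μL) via tail vein. Three mice killed at each time point: 1, 5, 15, 30 and 60 min. Blood, brain, heart, lung, liver, spleen, kidneys, small intestine with contents, muscle and testes removed and weighed. Tissues gamma-counted with decay correction. Uptake expressed as %ID/g wet tissue.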

[7] = PET imaging in rats, brain uptake; format: in vivo, Sprague-Dawley rats
Procedure, shortened: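 Male Sprague-Dawley rats (7 weeks, 210–230 g) under isoflurane (5% induction, 1–2% maintenance). Tail-vein catheter used to inject tracer (40–51 MBq, 0.7–1 nmol/200 μL). Scans: 90 min 3D list mode, 350–750 keV, binned 1 min × 4, 2 min × 8, […]. Filtered back-projection. ROIs on whole brain, cerebral cortex and cerebellum. Decay-corrected SUV from injected activity and body weight. n = 3.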

[8] = biological target: T1, FAAH (Rattus norvegicus, UniProt P97612); assay: PET blocking study with URB597 in rats; format: in vivo, Sprague-Dawley rats; settings: pretreatment with URB597 3 mg/kg, 30 min iv before injection
T1 sequence (P97612 1-579): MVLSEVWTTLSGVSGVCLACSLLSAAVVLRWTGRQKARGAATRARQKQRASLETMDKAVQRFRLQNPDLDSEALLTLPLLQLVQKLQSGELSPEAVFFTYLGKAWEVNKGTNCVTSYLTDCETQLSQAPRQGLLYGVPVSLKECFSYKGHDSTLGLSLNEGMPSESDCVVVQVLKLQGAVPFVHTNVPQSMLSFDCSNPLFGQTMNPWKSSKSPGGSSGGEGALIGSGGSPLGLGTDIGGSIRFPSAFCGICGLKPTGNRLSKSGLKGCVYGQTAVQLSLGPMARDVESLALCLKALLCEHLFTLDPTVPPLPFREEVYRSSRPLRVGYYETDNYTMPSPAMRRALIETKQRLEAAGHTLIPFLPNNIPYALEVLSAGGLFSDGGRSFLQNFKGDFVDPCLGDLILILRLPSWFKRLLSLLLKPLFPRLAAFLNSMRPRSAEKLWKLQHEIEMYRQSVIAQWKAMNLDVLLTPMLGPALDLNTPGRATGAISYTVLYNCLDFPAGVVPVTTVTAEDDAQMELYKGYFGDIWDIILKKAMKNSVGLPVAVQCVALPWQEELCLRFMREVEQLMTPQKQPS
Procedure, shortened: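 Blocking arm of the rat brain PET, run in male Sprague-Dawley rats under isoflurane. Unlabelled FAAH inhibitor (3.0 mg/kg, in 300 μL saline with 10% ethanol and 5% Tween 80) given 30 min before the tracer (40–51 MBq, 0.7–1 nmol iv). Dynamic 90 min list-mode scan. Regional brain uptake taken as decay-corrected SUV and compared with baseline. Three rats per condition.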

[9] = Radiometabolite analysis in rat plasma and brain homogenate; format: in vivo, Sprague-Dawley rats; settings: 15 min post-tracer injection
Procedure, shortened: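 Sprague-Dawley rats (n = 3) given tracer iv (82 MBq, 1.1 nmol) and killed at 15 min. Plasma separated (15,000 g, 2 min, 4 °C) and deproteinised with equal volume acetonitrile. Brain homogenised in ice-cold acetonitrile/water 1:1 and centrifuged; supernatant recovery >90%. Supernatants run on radio-HPLC (C18, acetonitrile/0.05 M NH4OAc 2:8, 2 mL/min). Parent fraction = parent peak area/total peak area × 100, decay-corrected.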

[10] = test system: PgP/Bcrp; assay: PET imaging in wild-type and PgP/Bcrp knockout mice; format: in vivo
Procedure, shortened: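 Male […] mice, wild-type and Abcb1a/1b−/−Abcg2−/− (17–18 weeks), set up in the scanner as for the rat scans. Tracer (18 MBq, 0.12 nmol/100 μL) injected via tail-vein line. Dynamic 3D list-mode acquisition for 60 min (1 min × 4, 2 min × 8, 5 min × 8). Regional time-activity curves taken as SUV, processed as for rats. Three mice per genotype.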

[11] = Stability of formulated tracer; format: physicochemical; settings: within 90 min after formulation in saline

SMILES: O=C(Nc1cccnn1)N1CCC(=Cc2cccc(Oc3ccc(C(F)(F)F)cn3)c2)CC1 [[^11C]PF-04457845]
logD7.4 [1]: 3.48

SMILES: COc1ccccc1CCCCCCC(=O)c1ncc(-c2ccccn2)o1 [MPPO, 7-(2-methoxyphenyl)-1-(5-(pyridin-2-yl)oxazol-2-yl)heptan-1-one]
IC50 [2]: 10 nM
selectivity over triacylglycerol hydrolase (TGH) [3]: greater than 500 fold
selectivity over hydrolytic enzyme KIAA1363 [4]: > 10^5 fold

logD [5]: 3.43
brain uptake ([6]; mice biodistribution): 0.8 SUV
Distribution of radioactivity, blood ([6]; mice, 1 min after injection): 1.83 ± 0.15 %ID/g
Distribution of radioactivity, brain ([6]; mice, 1 min after injection): 1.87 ± 0.20 %ID/g
Distribution of radioactivity, heart ([6]; mice, 1 min after injection): 6.89 ± 0.60 %ID/g
Distribution of radioactivity, kidneys ([6]; mice, 1 min after injection): 12.64 ± 0.56 %ID/g
Distribution of radioactivity, liver ([6]; mice, 1 min after injection): 9.78 ± 1.10 %ID/g
Distribution of radioactivity, lungs ([6]; mice, 1 min after injection): 17.47 ± 3.88 %ID/g
Distribution of radioactivity, muscle ([6]; mice, 1 min after injection): 1.78 ±0.16 %ID/g
Distribution of radioactivity, small intestine ([6]; mice, 1 min after injection): 3.08 ± 0.29 %ID/g
Distribution of radioactivity, spleen ([6]; mice, 1 min after injection): 2.28 ± 0.50 %ID/g
Distribution of radioactivity, testes ([6]; mice, 1 min after injection): 0.44 ± 0.05 %ID/g
Distribution of radioactivity, blood ([6]; mice, 5 min after injection): 0.75 ± 0.07 %ID/g
Distribution of radioactivity, brain ([6]; mice, 5 min after injection): 2.27 ± 0.16 %ID/g
Distribution of radioactivity, heart ([6]; mice, 5 min after injection): 1.65 ± 0.07 %ID/g
Distribution of radioactivity, kidneys ([6]; mice, 5 min after injection): 17.17 ± 1.67 %ID/g
Distribution of radioactivity, liver ([6]; mice, 5 min after injection): 18.61 ± 2.31 %ID/g
Distribution of radioactivity, lungs ([6]; mice, 5 min after injection): 4.88 ± 0.41 %ID/g
Distribution of radioactivity, muscle ([6]; mice, 5 min after injection): 1.03 ± 0.09 %ID/g
Distribution of radioactivity, small intestine ([6]; mice, 5 min after injection): 7.22 ± 0.89 %ID/g
Distribution of radioactivity, spleen ([6]; mice, 5 min after injection): 1.29 ± 0.22 %ID/g
Distribution of radioactivity, testes ([6]; mice, 5 min after injection): 0.67 ± 0.02 %ID/g
Distribution of radioactivity, blood ([6]; mice, 15 min after injection): 0.38 ± 0.03 %ID/g
Distribution of radioactivity, brain ([6]; mice, 15 min after injection): 1.81 ± 0.09 %ID/g
Distribution of radioactivity, heart ([6]; mice, 15 min after injection): 0.55 ± 0.01 %ID/g
Distribution of radioactivity, kidneys ([6]; mice, 15 min after injection): 13.70 ± 0.69 %ID/g
Distribution of radioactivity, liver ([6]; mice, 15 min after injection): 20.05 ± 1.43 %ID/g
Distribution of radioactivity, lungs ([6]; mice, 15 min after injection): 1.20 ± 0.04 %ID/g
Distribution of radioactivity, muscle ([6]; mice, 15 min after injection): 0.58 ± 0.17 %ID/g
Distribution of radioactivity, small intestine ([6]; mice, 15 min after injection): 18.54 ± 4.00 %ID/g
Distribution of radioactivity, spleen ([6]; mice, 15 min after injection): 0.60 ± 0.03 %ID/g
Distribution of radioactivity, testes ([6]; mice, 15 min after injection): 0.59 ± 0.00 %ID/g
Distribution of radioactivity, blood ([6]; mice, 30 min after injection): 0.34 ± 0.05 %ID/g
Distribution of radioactivity, brain ([6]; mice, 30 min after injection): 1.40 ± 0.15 %ID/g
Distribution of radioactivity, heart ([6]; mice, 30 min after injection): 0.51 ± 0.03 %ID/g
Distribution of radioactivity, kidneys ([6]; mice, 30 min after injection): 9.55 ± 0.65 %ID/g
Distribution of radioactivity, liver ([6]; mice, 30 min after injection): 17.47 ± 1.10 %ID/g
Distribution of radioactivity, lungs ([6]; mice, 30 min after injection): 1.19 ± 0.18 %ID/g
Distribution of radioactivity, muscle ([6]; mice, 30 min after injection): 0.50 ± 0.17 %ID/g
Distribution of radioactivity, spleen ([6]; mice, 30 min after injection): 0.49 ± 0.03 %ID/g
Distribution of radioactivity, testes ([6]; mice, 30 min after injection): 0.48 ± 0.02 %ID/g
Distribution of radioactivity, heart ([6]; mice, 60 min after injection): 0.32 ± 0.03 %ID/g
Distribution of radioactivity, kidneys ([6]; mice, 60 min after injection): 6.20 ± 0.70 %ID/g
Distribution of radioactivity, liver ([6]; mice, 60 min after injection): 13.69 ±0.63 %ID/g
Distribution of radioactivity, lungs ([6]; mice, 60 min after injection): 0.64 ± 0.08 %ID/g
Distribution of radioactivity, muscle ([6]; mice, 60 min after injection): 0.24 ± 0.04 %ID/g
Distribution of radioactivity, small intestine ([6]; mice, 60 min after injection): 13.75 ±3.44 %ID/g
Distribution of radioactivity, spleen ([6]; mice, 60 min after injection): 0.37 ±0.01 %ID/g
Distribution of radioactivity, testes ([6]; mice, 60 min after injection): 0.30 ± 0.03 %ID/g
blood clearance, 1 min/60 min ratio ([6]; mice, blood radioactivity): 6.1
brain washout, 5 min/60 min ratio ([6]; mice, brain radioactivity): 2.6
time of peak radioactivity in brain tissues ([7]; rat brain PET, after injection): 1.5 min
highest (peak) radioactivity in cerebellar nuclei ([7]; rat brain PET, baseline): 0.87 SUV
brain washout, 5 min/60 min ratio ([7]; rat whole brain PET): 5.1
maximum uptake in whole brain ([7]; rat whole brain PET): 0.65 SUV
specificity to FAAH in rat brains [8]: modest
metabolism (radioactivity associated with hydrophilic metabolites) ([9]; rat brain homogenates): 75%
metabolism (radioactivity associated with hydrophilic metabolites) ([9]; rat plasma): 90%
peak brain uptake, cerebellum ([10]; PgP/Bcrp KO mice): 1.04 SUV
ratio of KO/WT in AUC, cerebellum ([10]; PgP/Bcrp KO vs wild type mice): 1.2
ratio of KO/WT in AUC, cerebral cortex ([10]; PgP/Bcrp KO vs wild type mice): 1.2
substrate for Pgp/Bcrp ([10]; mice, blood-brain barrier): not likely a substrate for Pgp/Bcrp
peak brain uptake, cerebellum ([10]; wild type mice): 0.78 SUV
peak brain uptake, cerebral cortex ([10]; wild type mice): 0.74 SUV
radiolysis after formulation [11]: no radiolysis was observed
SMILES: [11CH3]Oc1ccccc1CCCCCCC(=O)c1ncc(-c2ccccn2)o1 [[^11C]MPPO, 7-(2-[^11C]methoxyphenyl)-1-(5-(pyridin-2-yl)oxazol-2-yl)heptan-1-one]

SMILES: O=[11C](NC1CCCCC1)Oc1ccc(O)c(-c2ccccc2)c1 [[^11C]CURB]
logD7.4 [1]: 2.8
